# Starred links: 1 amine or outer side, 2 acyl side, 3 side chain; linkers in the order of their positions; H or OH if unused. Positions of bridges follow the written chain, without caps; N, C: chain ends. Non-standard residues stand in square brackets, D forms with d. Residues, ends and D or L forms follow the SMILES beside them. *: point of attachment. X2 = CC(C)CCCCC[C@@H](N[*:1])C(=O)[*:2]; S(2-cyclohexylethyl) = C1CCC(CCS*)CC1; S(3-Cl-benzyl) = Clc1cccc(CS*)c1; X3 = c1ccc(Oc2ccc(CS*)cc2)cc1; X5 = c1ccc(-c2ccc(CS*)cc2)cc1; S(3-Methylbutyl) = CC(C)CCS*; X6 = c1ccc(-c2ccc(S*)cc2)cc1; Dab = NCC[C@H](N)C(=O)O; X1 = CC(C)CCCCS*; X4 = CCCCCCS*
# Legend:
# Acinetobacter baumannii = assay: Antibacterial activity against Acinetobacter baumannii ATCC 19606 assessed as inhibition of bacterial growth by CLSI based broth microdilution method; assay type: functional
# Procedure, shortened: (§1)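 Broth microdilution per CLSI. Colonies from overnight blood agar at 37 °C were grown in TSB to OD600 0.5. Compounds (6.4 mg/mL DMSO stock) were diluted serially in CAMHB (12.5 μg/mL Mg2+, 20 μg/mL Ca2+) in polypropylene plates and inoculated to a final 10^6 CFU/mL, then incubated at 37 °C under gas-permeable membrane. MIC is the lowest concentration without visible growth, from at least duplicate experiments.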
# [1] = Stability of the compound in PBS assessed as drug degradation at 1 mg/ml incubated for 24 hrs in presence of 5 mM glutathione by RP-HPLC analysis; assay type: physicochemical; settings: buffer
# Procedure, shortened: (§2)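 Compound (1 mg/mL stock) was mixed 1:9 by volume with PBS glutathione stock: 5.5 μM for the low-glutathione line (7), 5.5 mM for the high-glutathione line (8). Vials were N2-flushed and held in the HPLC autosampler at RT. Samples at 0, 1, 2, 3, 4, 8, 10 and 24 h were analysed by RP-HPLC, UV 214 nm, and quantified against an external calibration curve in PBS run in duplicate.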
# [2] = Stability of the compound in PBS assessed as compound remaining at 1 mg/ml incubated for 24 hrs in presence of 5 uM glutathione by RP-HPLC analysis; assay type: physicochemical; settings: PBS with 5 uM glutathione, read-out: Stability; procedure, shortened: as §2
# Erythrocyte = assay: Hemolytic activity in sheep erythrocytes at 128 ug/ml incubated for 1 hr by absorbance based analysis; assay type: toxicity, cell-based, Ovis aries; settings: dose 128 µg/ml
# Procedure, shortened: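 Defibrinated sheep red cells were washed four times in PBS with 0.002% Tween20 and adjusted to A415 2.5–3.0. They were mixed 1:1 by volume with compound serial dilutions (128–4 μg/mL, before mixing) and shaken 1 h at 37 °C. After centrifugation, supernatant was diluted in PBS and read at 415 nm. Values were background-corrected and given as % of 0.1% Triton X-100 lysis, from triplicates.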
# [3] = Cytotoxicity against human differentiated conditionally immortalized RPTEC cells assessed as reduction in cell viability incubated for 24 hrs by PrestoBlue reagent based assay; assay type: toxicity; settings: read-out: TC50
# Procedure, shortened: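 ciPTEC (OAT-1) cells were seeded at 2.0 × 10^5 cells/mL in DMEM/F-12 with 10% FCS, insulin, transferrin, selenium, hydrocortisone, EGF and tri-iodothyronine. They were differentiated 24 h at 33 °C then 6 days at 37 °C, 5% CO2. Compounds serially diluted in serum-free medium were applied for 24 h at 37 °C, then 10% PrestoBlue in HBSS was added. Fluorescence (ex 530/em 590 nm) was background-corrected and normalized to untreated cells. TC50 came from nonlinear regression with bottom fixed at 0.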
# Klebsiella pneumoniae = assay: Antibacterial activity against Klebsiella pneumoniae ATCC 13883 assessed as inhibition of bacterial growth by CLSI based broth microdilution method; assay type: functional; procedure, shortened: as §1
# [4] = Toxicity index, ratio of test compound TC50 to polymyxin B TC50 for cytotoxicity against human differentiated conditionally immortalized RPTEC cells incubated for 24 hrs by PrestoBlue reagent based assay; assay type: cell-based
# Escherichia coli = assay: Antibacterial activity against Escherichia coli ATCC 25922 assessed as inhibition of bacterial growth by CLSI based broth microdilution method; assay type: functional; procedure, shortened: as §1
# Pseudomonas aeruginosa = assay: Antibacterial activity against Pseudomonas aeruginosa ATCC 27853 assessed as inhibition of bacterial growth by CLSI based broth microdilution method; assay type: functional; procedure, shortened: as §1
compound,measurement,setting,value
CC(C)CCSSC[C@H](N)C(=O)N[C@H](C(=O)N[C@@H](CCN)C(=O)N[C@H]1CCNC(=O)[C@H]([C@@H](C)O)NC(=O)[C@H](CCN)NC(=O)[C@H](CCN)NC(=O)[C@H](CC(C)C)NC(=O)[C@@H](Cc2ccccc2)NC(=O)[C@H](CCN)NC1=O)[C@@H](C)O (H-C(S(3-Methylbutyl))T[Dab][Dab][Dab][dF]L[Dab][Dab]T; lactam 4-C),MIC,Acinetobacter baumannii,> 32 µg/mL
CCCCCCSSC[C@H](N)C(=O)N[C@H](C(=O)N[C@@H](CCN)C(=O)N[C@H]1CCNC(=O)[C@H]([C@@H](C)O)NC(=O)[C@H](CCN)NC(=O)[C@H](CCN)NC(=O)[C@H](CC(C)C)NC(=O)[C@@H](Cc2ccccc2)NC(=O)[C@H](CCN)NC1=O)[C@@H](C)O (H-C(X4)T[Dab][Dab][Dab][dF]L[Dab][Dab]T; lactam 4-C),MIC,Acinetobacter baumannii,> 32 µg/mL
CC(C)C[C@@H]1NC(=O)[C@@H](Cc2ccccc2)NC(=O)[C@H](CCN)NC(=O)[C@@H](NC(=O)[C@H](CCN)NC(=O)[C@@H](NC(=O)[C@H](CSSCCC2CCCCC2)NC(=O)CN)[C@@H](C)O)CCNC(=O)[C@H]([C@@H](C)O)NC(=O)[C@H](CCN)NC(=O)[C@H](CCN)NC1=O (H-GC(S(2-cyclohexylethyl))T[Dab][Dab][Dab][dF]L[Dab][Dab]T; lactam 5-C),Stability,[1],Unstable
same,"remaining at 24 h, 1 mg/ml",[2],70%
same,Activity,Erythrocyte,Non-Toxic
CC(C)C[C@@H]1NC(=O)[C@@H](Cc2ccccc2)NC(=O)[C@H](CCN)NC(=O)[C@@H](NC(=O)[C@H](CCN)NC(=O)[C@@H](NC(=O)[C@H](CSSc2ccc(-c3ccccc3)cc2)NC(=O)CN)[C@@H](C)O)CCNC(=O)[C@H]([C@@H](C)O)NC(=O)[C@H](CCN)NC(=O)[C@H](CCN)NC1=O (H-GC(X6)T[Dab][Dab][Dab][dF]L[Dab][Dab]T; lactam 5-C),Activity,Erythrocyte,Non-Toxic
CC(C)C[C@@H]1NC(=O)[C@@H](Cc2ccccc2)NC(=O)[C@H](CCN)NC(=O)[C@@H](NC(=O)[C@H](CCN)NC(=O)[C@@H](NC(=O)[C@@H](CSSCCC2CCCCC2)NC(=O)CN)[C@@H](C)O)CCNC(=O)[C@H]([C@@H](C)O)NC(=O)[C@H](CCN)NC(=O)[C@H](CCN)NC1=O (H-G[dC](S(2-cyclohexylethyl))T[Dab][Dab][Dab][dF]L[Dab][Dab]T; lactam 5-C),Activity,Erythrocyte,Non-Toxic
CC(C)CCCCC[C@@H](N)C(=O)N[C@H](C(=O)N[C@@H](CCN)C(=O)N[C@H]1CCNC(=O)[C@H]([C@@H](C)O)NC(=O)[C@H](CCN)NC(=O)[C@H](CCN)NC(=O)[C@H](CC(C)C)NC(=O)[C@@H](Cc2ccccc2)NC(=O)[C@H](CCN)NC1=O)[C@@H](C)O (H-[X2]T[Dab][Dab][Dab][dF]L[Dab][Dab]T; lactam 4-C),Activity,Erythrocyte,Non-Toxic
same,CC50 at 24 h,[3],82 µM
CC(C)C[C@@H]1NC(=O)[C@@H](Cc2ccccc2)NC(=O)[C@H](CCN)NC(=O)[C@@H](NC(=O)[C@H](CCN)NC(=O)[C@@H](NC(=O)[C@H](N)CSSCCC2CCCCC2)[C@@H](C)O)CCNC(=O)[C@H]([C@@H](C)O)NC(=O)[C@H](CCN)NC(=O)[C@H](CCN)NC1=O (H-[dC](S(2-cyclohexylethyl))T[Dab][Dab][Dab][dF]L[Dab][Dab]T; lactam 4-C),Activity,Erythrocyte,Non-Toxic
CC(C)C[C@@H]1NC(=O)[C@@H](Cc2ccccc2)NC(=O)[C@H](CCN)NC(=O)[C@@H](NC(=O)[C@H](CCN)NC(=O)[C@@H](NC(=O)[C@H](N)CSSCc2cccc(Cl)c2)[C@@H](C)O)CCNC(=O)[C@H]([C@@H](C)O)NC(=O)[C@H](CCN)NC(=O)[C@H](CCN)NC1=O (H-[dC](S(3-Cl-benzyl))T[Dab][Dab][Dab][dF]L[Dab][Dab]T; lactam 4-C),Activity,Erythrocyte,Non-Toxic
CC(C)CCSSC[C@@H](N)C(=O)N[C@H](C(=O)N[C@@H](CCN)C(=O)N[C@H]1CCNC(=O)[C@H]([C@@H](C)O)NC(=O)[C@H](CCN)NC(=O)[C@H](CCN)NC(=O)[C@H](CC(C)C)NC(=O)[C@@H](Cc2ccccc2)NC(=O)[C@H](CCN)NC1=O)[C@@H](C)O (H-[dC](S(3-Methylbutyl))T[Dab][Dab][Dab][dF]L[Dab][Dab]T; lactam 4-C),Stability,[1],Unstable
same,"remaining at 24 h, 1 mg/ml",[2],70%
same,Activity,Erythrocyte,Non-Toxic
same,CC50 at 24 h,[3],192 µM
CC(C)CCCCSSC[C@@H](N)C(=O)N[C@H](C(=O)N[C@@H](CCN)C(=O)N[C@H]1CCNC(=O)[C@H]([C@@H](C)O)NC(=O)[C@H](CCN)NC(=O)[C@H](CCN)NC(=O)[C@H](CC(C)C)NC(=O)[C@@H](Cc2ccccc2)NC(=O)[C@H](CCN)NC1=O)[C@@H](C)O (H-[dC](X1)T[Dab][Dab][Dab][dF]L[Dab][Dab]T; lactam 4-C),Activity,Erythrocyte,Non-Toxic
CC(C)C[C@@H]1NC(=O)[C@@H](Cc2ccccc2)NC(=O)[C@H](CCN)NC(=O)[C@@H](NC(=O)[C@H](CCN)NC(=O)[C@@H](NC(=O)[C@H](N)CSSCc2ccc(Oc3ccccc3)cc2)[C@@H](C)O)CCNC(=O)[C@H]([C@@H](C)O)NC(=O)[C@H](CCN)NC(=O)[C@H](CCN)NC1=O (H-[dC](X3)T[Dab][Dab][Dab][dF]L[Dab][Dab]T; lactam 4-C),Activity,Erythrocyte,Non-Toxic
CCCCCCSSC[C@@H](N)C(=O)N[C@H](C(=O)N[C@@H](CCN)C(=O)N[C@H]1CCNC(=O)[C@H]([C@@H](C)O)NC(=O)[C@H](CCN)NC(=O)[C@H](CCN)NC(=O)[C@H](CC(C)C)NC(=O)[C@@H](Cc2ccccc2)NC(=O)[C@H](CCN)NC1=O)[C@@H](C)O (H-[dC](X4)T[Dab][Dab][Dab][dF]L[Dab][Dab]T; lactam 4-C),Activity,Erythrocyte,Non-Toxic
CC(C)C[C@@H]1NC(=O)[C@@H](Cc2ccccc2)NC(=O)[C@H](CCN)NC(=O)[C@@H](NC(=O)[C@H](CCN)NC(=O)[C@@H](NC(=O)[C@H](N)CSSCc2ccc(-c3ccccc3)cc2)[C@@H](C)O)CCNC(=O)[C@H]([C@@H](C)O)NC(=O)[C@H](CCN)NC(=O)[C@H](CCN)NC1=O (H-[dC](X5)T[Dab][Dab][Dab][dF]L[Dab][Dab]T; lactam 4-C),Activity,Erythrocyte,Non-Toxic
CC(C)C[C@@H]1NC(=O)[C@@H](Cc2ccccc2)NC(=O)[C@H](CCN)NC(=O)[C@@H](NC(=O)[C@H](CCN)NC(=O)[C@@H](N)[C@@H](C)O)CCNC(=O)[C@H]([C@@H](C)O)NC(=O)[C@H](CCN)NC(=O)[C@H](CCN)NC1=O [POLYMYXIN B NONAPEPTIDE] (H-T[Dab][Dab][Dab][dF]L[Dab][Dab]T; lactam 3-C),MIC,Klebsiella pneumoniae,> 32 µg/mL
same,MIC,Acinetobacter baumannii,> 32 µg/mL
same,selectivity ratio at 24 h,[4],> 10
same,MIC,Escherichia coli,> 32 µg/mL
same,MIC,Pseudomonas aeruginosa,> 32 µg/mL
POLYMYXIN B [listing 1 of 2 here],Activity,Erythrocyte,Non-Toxic
POLYMYXIN B [listing 2 of 2 here],MIC,Klebsiella pneumoniae,0.25 µg/mL
same,MIC,Acinetobacter baumannii,0.25 µg/mL
same,MIC,Escherichia coli,1 µg/mL
same,MIC,Pseudomonas aeruginosa,1 µg/mL

# Reference: ChEMBL document CHEMBL5150048, “Synthesis and Evaluation of Polymyxins Bearing Reductively Labile Disulfide-Linked Lipids” (J Med Chem, 2022)
